In brackets after ≈: the same amount, converted by molar mass.
Assays:
Staphylococcus aureus [1] = assay: Antibacterial activity against methicillin-resistant Staphylococcus aureus clinical isolate 2 incubated for 16 to 18 hrs by broth microdilution method; type: functional
Staphylococcus aureus [2] = assay: Ratio of MBEC to MBC for methicillin-resistant Staphylococcus aureus clinical isolate 2 biofilm eradication; type: functional
How it was run: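 From the same CBD challenge plate, MBC taken by subculturing 20 µL into 180 µL TSBG overnight at 37 °C (no turbidity); MBEC from recovered pegs in fresh TSBG 24 h; ratio MBEC:MBC against MRSA-2.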

Staphylococcus aureus [3] = assay: Antibiofilm activity against methicillin-resistant Staphylococcus aureus isolate 2 assessed as biofilm eradication incubated for 24 hrs by CBD assay; type: functional; conditions: for MBC: Staphylococcus aureus, isolate 2, 24 h
How it was run: (§1)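 Calgary Biofilm Device: pegs inoculated with mid-log culture diluted 1,000-fold in TSB + 0.5% glucose, 24 h 37 °C; washed pegs challenged with 2-fold dilutions 24 h 37 °C; pegs moved to fresh TSBG 24 h; MBEC = lowest concentration leaving no turbidity; 2–6 independent experiments.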

[4] = system: Staphylococcus epidermidis; assay: Antibacterial activity against methicillin-resistant Staphylococcus epidermidis ATCC 35984 incubated for 16 to 18 hrs by broth microdilution method; type: functional
[5] = system: Staphylococcus epidermidis; assay: Antibacterial activity against Staphylococcus epidermidis ATCC 12228 incubated for 16 to 18 hrs by broth microdilution method; type: functional
[6] = system: Staphylococcus epidermidis; assay: Antibacterial activity against methicillin-resistant Staphylococcus epidermidis ATCC 35984 assessed as biofilm eradication incubated for 24 hrs by CBD assay; type: functional; conditions: for MBC: Staphylococcus epidermidis, ATCC 35984, 24 h; how it was run: as §1
Enterococcus faecium [7] = assay: Antibacterial activity against vancomycin-resistant Enterococcus faecium ATCC 700221 incubated for 16 to 18 hrs by broth microdilution method; type: functional
HeLa = assay: Cytotoxicity against human HeLa cells after 24 hrs by LDH release assay; type: cell-based
How it was run: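 HeLa in DMEM + 10% FBS, 37 °C 5% CO2, at 70–80% confluence treated with 25, 50, 100 µM for 24 h; DMSO vehicle; Triton X-100 2% v/v max-LDH control, medium-only negative; supernatant with LDH reaction mix 30 min room temperature, stopped, absorbance 490 nm.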

Staphylococcus aureus [8] = assay: Antibacterial activity against methicillin-resistant Staphylococcus aureus clinical isolate 2 incubated for 16 hrs by broth microdilution method in presence of Cu2+; type: functional; conditions: isolate 2, 16 h
Staphylococcus aureus [9] = assay: Antibacterial activity against methicillin-resistant Staphylococcus aureus clinical isolate 2 incubated for 16 hrs by broth microdilution method; type: functional; conditions: isolate 2, 16 h
Staphylococcus aureus [10] = assay: Antibacterial activity against methicillin-resistant Staphylococcus aureus clinical isolate 2 incubated for 16 hrs by broth microdilution method in presence of tiron; type: functional; conditions: isolate 2, 16 h
[11] = Induction of hemolysis in human RBC at 200 uM incubated for 1 hr; type: cell-based, Erythrocyte; conditions: red blood cells, read-out: Activity
How it was run: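 Human RBCs (EDTA), washed three times in Tris-buffered saline pH 7.2; 2% hRBC with compound at final 200 µM, 1 h 37 °C; supernatant OD405; % hemolysis relative to DMSO (0%) and Triton X (100%).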

Staphylococcus aureus [12] = assay: Antibacterial activity against methicillin-resistant Staphylococcus aureus BAA-44 incubated for 16 to 18 hrs by broth microdilution method; type: functional
Staphylococcus aureus [13] = assay: Antibacterial activity against methicillin-resistant Staphylococcus aureus BAA-1707 incubated for 16 to 18 hrs by broth microdilution method; type: functional
[14] = system: Mycobacterium tuberculosis; assay: Antibacterial activity against Mycobacterium tuberculosis H37Ra ATCC 25177 after 7 days by two-fold serial dilution method; type: functional; conditions: H37Ra ATCC 25177, 168 h
Enterococcus faecium [15] = assay: Antibiofilm activity against […]-resistant Enterococcus faecium ATCC 700221 assessed as biofilm eradication incubated for 24 hrs by CBD assay; type: functional; conditions: for MBC: Enterococcus faecium, ATCC 700221, 24 h; how it was run: as §1
[16] = Metal chelating activity assessed as soluble Cu2+-compound complex formation by UV-vis spectroscopic analysis; type: physicochemical
How it was run: (§2)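 UV-vis monitoring after adding 0.5 equivalents CuSO4 or ammonium iron(II) sulfate to stirred 10 mM ligand in DMSO; Cu stoichiometry from free ligand remaining after 2 h room-temperature stirring with varying CuSO4 in methanol, filtered, redissolved in DMSO, A440 against calibration curve.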

[17] = Metal chelating activity assessed as soluble Fe2+-compound complex formation by UV-vis spectroscopic analysis; type: physicochemical; how it was run: as §2
Staphylococcus aureus [18] = assay: Antibacterial activity against methicillin-resistant Staphylococcus aureus clinical isolate 2 incubated for 16 hrs by broth microdilution method in presence of Fe2+; type: functional; conditions: isolate 2, 16 h
[19] = Dissociation constant, pKa of compound; type: physicochemical
[20] = Aqueous solubility of compound in media after 16 hrs; type: physicochemical
[21] = system: Staphylococcus epidermidis; assay: Antibiofilm activity against methicillin-resistant Staphylococcus epidermidis ATCC 35984 assessed as reduction in persister cells level within biofilms MBEC incubated for 24 hrs by CBD assay; type: functional; parameters: scale not given: the % may be the effect or the level left
How it was run: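 After CBD challenge and recovery, pegs sonicated 30 min in PBS and plated to count viable biofilm cells (CFU/mL) at and below MBEC.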

Staphylococcus aureus [22] = assay: Antibiofilm activity against methicillin-resistant Staphylococcus aureus BAA-1707 assessed as biofilm eradication incubated for 24 hrs by CBD assay; type: functional; conditions: for MBC: Staphylococcus aureus, BAA-1707, 24 h; how it was run: as §1

| SMILES | MIC (Staphylococcus aureus [1]) [µM] | MBEC (Staphylococcus aureus [3]) [µM] | MBC (Staphylococcus aureus [3]) [µM] | MIC [4] [µM] | MIC [5] [µM] | MBEC [6] [µM] | MBC [6] [µM] | MIC (Enterococcus faecium [7]) [µM] | IC50 (HeLa) [µM] | MIC (Staphylococcus aureus [8]) [µM] | MIC (Staphylococcus aureus [9]) [µM] | hemolysis at 1 h, 200 µM [11] [%] | MIC (Staphylococcus aureus [12]) [µM] | MIC (Staphylococcus aureus [13]) [µM] | MIC [14] [µM] | MBEC (Enterococcus faecium [15]) [µM] | MBC (Enterococcus faecium [15]) [µM] | also measured |
| --- | --- | --- | --- | --- | --- | --- | --- | --- | --- | --- | --- | --- | --- | --- | --- | --- | --- | --- |
| CO[C@H]1/C=C/O[C@@]2(C)Oc3c(C)c(O)c4c(O)c(c(/C=N/N5CCN(C)CC5)c(O)c4c3C2=O)NC(=O)/C(C)=C\C=C\[C@H](C)[C@H](O)[C@@H](C)[C@@H](O)[C@@H](C)[C@H](OC(C)=O)[C@@H]1C [RIFAMPIN] | 0.1 (≈ 0.0823 µg/mL) | 46.9 | 2 (≈ 1.65 µg/mL) | 0.1 (≈ 0.0823 µg/mL) | 0.1 (≈ 0.0823 µg/mL) | 15.6 | 3 (≈ 2.47 µg/mL) |  |  |  |  |  |  |  |  |  |  | Ratio (Staphylococcus aureus [2]): >23 |
| Oc1c(Cl)cc(Br)c2nc3cc(Br)c(Br)cc3nc12 | 12.5 (≈ 5.84 µg/mL) | 25 | 25 (≈ 11.7 µg/mL) | 0.3 (≈ 0.14 µg/mL) | 0.08 (≈ 0.0374 µg/mL) | 3.13 | 1.56 (≈ 0.729 µg/mL) | 0.39 (≈ 0.182 µg/mL) | > 100 | > 100 | 3.13 (≈ 1.46 µg/mL) | 2.1 | 25 (≈ 11.7 µg/mL) |  |  |  |  | MIC (Staphylococcus aureus [10]): 0.2 µM |
| Cc1ccc2c(Br)cc(Br)c(O)c2n1 [BROQUINALDOL] |  | 188 | 23.5 (≈ 7.45 µg/mL) | 0.3 (≈ 0.0951 µg/mL) | 0.78 (≈ 0.247 µg/mL) | 93.8 | 9.38 (≈ 2.97 µg/mL) | 2.35 (≈ 0.745 µg/mL) | > 100 |  |  |  | 0.78 (≈ 0.247 µg/mL) | 0.78 (≈ 0.247 µg/mL) | 25 (≈ 7.92 µg/mL) | 1.5 | 2 (≈ 0.634 µg/mL) | Activity [16]: Active; Activity [17]: Active |
| Oc1ccc(Br)c2nc3cc(Br)c(Br)cc3nc12 | 1.56 (≈ 0.675 µg/mL) | >200 | > 200 | 3.13 (≈ 1.35 µg/mL) |  | >200 | > 200 | 6.25 (≈ 2.71 µg/mL) |  | > 100 | 12.5 (≈ 5.41 µg/mL) | ≤ 1 | 1.56 (≈ 0.675 µg/mL) | 0.56 (≈ 0.242 µg/mL) |  | >200 | > 200 | MIC (Staphylococcus aureus [18]): 25 µM; MIC (Staphylococcus aureus [10]): 0.1 µM |
| Oc1ccc(Br)c2nc3cc(Cl)c(Cl)cc3nc12 | 0.78 (≈ 0.268 µg/mL) |  |  | 1.56 (≈ 0.537 µg/mL) | 3.13 (≈ 1.08 µg/mL) | 100 | 37.5 (≈ 12.9 µg/mL) | 6.25 (≈ 2.15 µg/mL) | > 100 |  | 0.78 (≈ 0.268 µg/mL) | 2.7 | 1.17 (≈ 0.402 µg/mL) | 0.3 (≈ 0.103 µg/mL) | 3.13 (≈ 1.08 µg/mL) | 25 | 100 (≈ 34.4 µg/mL) | pKa [19]: 8.42; solubility at 16 h [20]: 200 µM (≈ 68.8 µg/mL) |
| Oc1c(Br)cc(Br)c2nc3cc(Cl)c(Cl)cc3nc12 |  |  |  | 0.3 (≈ 0.127 µg/mL) | 0.08 (≈ 0.0338 µg/mL) |  |  | 0.39 (≈ 0.165 µg/mL) | > 100 |  |  | ≤ 1 | 50 (≈ 21.1 µg/mL) | 25 (≈ 10.6 µg/mL) | 6.25 (≈ 2.64 µg/mL) | 0.39 | 0.39 (≈ 0.165 µg/mL) | Activity [21]: >99.99%; MBEC (Staphylococcus aureus [22]): 12.5 µM; MBC (Staphylococcus aureus [22]): 6.25 µM (≈ 2.64 µg/mL) |
| CCCCCCCCCC(=O)N[C@@H](Cc1c[nH]c2ccccc12)C(=O)N[C@@H](CC(N)=O)C(=O)N[C@@H](CC(=O)O)C(=O)N[C@@H]1C(=O)NCC(=O)N[C@@H](CCCN)C(=O)N[C@@H](CC(=O)O)C(=O)N[C@H](C)C(=O)N[C@@H](CC(=O)O)C(=O)NCC(=O)N[C@H](CO)C(=O)N[C@@H]([C@H](C)CC(=O)O)C(=O)N[C@@H](CC(=O)c2ccccc2N)C(=O)O[C@@H]1C [DAPTOMYCIN] |  | >2000 | 62.5 (≈ 101 µg/mL) | 12.5 (≈ 20.3 µg/mL) | 6.25 (≈ 10.1 µg/mL) |  |  |  |  | 12.5 | 6.25 (≈ 10.1 µg/mL) |  | 18.8 (≈ 30.5 µg/mL) | 3.13 (≈ 5.07 µg/mL) |  |  |  | MBEC (Staphylococcus aureus [22]): >2000 µM; MBC (Staphylococcus aureus [22]): 125 µM (≈ 203 µg/mL); MIC (Staphylococcus aureus [18]): 6.25 µM |

Reference: ChEMBL document CHEMBL3813699, “Structure-Activity Relationships of a Diverse Class of Halogenated Phenazines That Targets Persistent, Antibiotic-Tolerant Bacterial Biofilms and Mycobacterium tuberculosis” (J Med Chem, 2016)
